For one assay, the system named is Candida tropicalis. Put plainly: In vitro antifungal activity against Candida tropicalis. The assay is classed as functional. Summed up: (§1)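 Fungal growth-inhibition screen (Godefroi method) against dermatophytes, yeasts, moulds and other fungi. The value is the lowest concentration (µg/mL) giving total inhibition of growth, tested up to 100 µg/mL.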
The subject of another assay is Phialophora verrucosa. Put plainly: In vitro antifungal activity against Phialophora verrucosa. In kind it is functional. In outline: as §1
The subject of the next assay is Sporothrix schenckii. Put plainly: In vitro antifungal activity against Sporothrix schenck ii. The assay is classed as functional. In outline: as §1
In another assay the test system is Aspergillus fumigatus. Put plainly: In vitro antifungal activity against Aspergillus fumigatus. In kind it is functional. Summed up: as §1
In the next assay the test system is Candida albicans. Put plainly: In vitro antifungal activity against Candida albicans. In kind it is functional. Summed up:
as §1

A further assay concerns Microsporum canis. Put plainly: In vitro antifungal activity against Microsporum canis. In kind it is functional. In outline:
as §1

The next assay has as its system Trichophyton benhamiae. Put plainly: In vitro antifungal activity against Trichophyton mentagrophytes. In kind it is functional, Arthroderma benhamiae. Summed up: as §1
Assay [1] in a line: In vivo activity against microsporosis guinea pig, measured as the ratio of animals cured/animals infected (C/I) at dose 2.5 mg/kg; C/I = 0/2. The assay is classed as functional.
In a further assay the test system is Saprolegnia. Put plainly: In vitro antifungal activity against Saprolegnia sp. The assay is classed as functional. Summed up:
as §1

A short description of assay [2]: In vitro antifungal activity against Mucor sp. The assay is classed as functional. In outline:
as §1

For another assay, the system named is Trichophyton rubrum. Put plainly: In vitro antifungal activity against Trichophyton rubrum. The assay is classed as functional. Summed up:
as §1

A further assay concerns Cryptococcus neoformans. Put plainly: In vitro antifungal activity against Cryptococcus neoformans. In kind it is functional. Summed up: as §1
Assay [3] is described as follows: In vivo activity against microsporosis guinea pig, measured as the ratio of animals cured/animals infected (C/I) at dose 10 mg/kg; C/I = 0/2. In kind it is functional.
A short description of assay [4]: In vivo activity against vaginal candidoses in rats, measured as the ratio of animals cured/animals infected (C/I) at dose 2.5 mg/kg; C/I = 1/2. In kind it is functional.
Assay [5] can be described thus: In vivo activity against vaginal candidoses in rats, measured as the ratio of animals cured/animals infected (C/I) at dose 2.5 mg/kg; C/I = 0/2. The assay is classed as functional.
Assay [6] in a line: In vivo activity against microsporosis guinea pig, measured as the ratio of animals cured/animals infected (C/I) at dose 10 mg/kg; C/I = 2/2. The assay is classed as functional.

SMILES strings stand for the structures.

With `CCc1nnc(O)n1-c1ccc(N2CCN(c3ccc(OC[C@@H]4COC(Cn5ccnc5)(c5ccc(Cl)cc5Cl)O4)cc3)CC2)cc1` (stereo partly specified), the Inhibition was 100 µg/mL with Candida tropicalis; greater than 100 µg/mL in the assay with Phialophora verrucosa; greater than 100 µg/mL in the assay on Sporothrix schenckii; greater than 100 µg/mL in the assay on Aspergillus fumigatus; 100 µg/mL in the assay on Candida albicans; greater than 100 µg/mL in the assay with Microsporum canis. The Inhibition (in the assay on Trichophyton benhamiae; in the assay with Saprolegnia; in assay [2]; in the assay on Trichophyton rubrum; in the assay on Cryptococcus neoformans) was greater than 100 µg/mL each time. In addition, in [1], the C/I ratio came out at 0.

Regarding `CC(C)Cn1ncn(-c2ccc(N3CCN(c4ccc(OC[C@@H]5COC(Cn6ccnc6)(c6ccc(Cl)cc6Cl)O5)cc4)CC3)cc2)c1=O` (stereo partly specified), the Inhibition was greater than 100 µg/mL in the assay on Candida tropicalis; greater than 100 µg/mL with Phialophora verrucosa; greater than 100 µg/mL in the assay with Sporothrix schenckii; greater than 100 µg/mL in the assay with Aspergillus fumigatus; 100 µg/mL with Candida albicans; greater than 100 µg/mL in the assay with Microsporum canis. Further, the Inhibition was 100 µg/mL in the assay with Trichophyton benhamiae; greater than 100 µg/mL with Saprolegnia; greater than 100 µg/mL in [2]; greater than 100 µg/mL in the assay with Trichophyton rubrum; greater than 100 µg/mL in the assay on Cryptococcus neoformans. Moreover, the figures for the C/I ratio in assay [3] and in assay [4] were 0 and 1, respectively.

With `Cc1nnc(O)n1-c1ccc(N2CCN(c3ccc(OC[C@@H]4COC(Cn5cncn5)(c5ccc(Cl)cc5Cl)O4)cc3)CC2)cc1` (stereo partly specified), the Inhibition is 1 µg/mL in the assay with Candida tropicalis; 100 µg/mL in the assay with Phialophora verrucosa; greater than 100 µg/mL with Sporothrix schenckii; greater than 100 µg/mL with Aspergillus fumigatus; greater than 100 µg/mL with Candida albicans; greater than 100 µg/mL in the assay with Microsporum canis. Further, the Inhibition in the assay on Trichophyton benhamiae is 10 µg/mL; with Saprolegnia it was greater than 100 µg/mL; in [2] it was greater than 100 µg/mL; in the assay with Trichophyton rubrum, 100 µg/mL; in the assay on Cryptococcus neoformans, 100 µg/mL. The C/I ratio in assay [3] is listed as 0.

In the case of `CCCn1nc(C)n(-c2ccc(N3CCN(c4ccc(OC[C@@H]5COC(Cn6ccnc6)(c6ccc(Cl)cc6Cl)O5)cc4)CC3)cc2)c1=O` (stereo partly specified), the Inhibition in the assay with Candida tropicalis was 100 µg/mL; with Phialophora verrucosa it was greater than 100 µg/mL; with Sporothrix schenckii, greater than 100 µg/mL; in the assay with Aspergillus fumigatus, greater than 100 µg/mL; with Candida albicans it was 100 µg/mL; in the assay on Microsporum canis, greater than 100 µg/mL. Further, the Inhibition (in the assay on Trichophyton benhamiae; in the assay with Saprolegnia; in assay [2]; with Trichophyton rubrum; with Cryptococcus neoformans) was greater than 100 µg/mL in each case. In assay [5], the C/I ratio is on record as 0.

`Cc1nn(C(C)C)c(=O)n1-c1ccc(N2CCN(c3ccc(OC[C@@H]4COC(Cn5cncn5)(c5ccc(Cl)cc5Cl)O4)cc3)CC2)cc1` (stereo partly specified): the Inhibition with Candida tropicalis was 10 µg/mL; with Phialophora verrucosa, greater than 100 µg/mL; in the assay on Sporothrix schenckii, greater than 100 µg/mL; in the assay with Aspergillus fumigatus it was greater than 100 µg/mL; in the assay with Candida albicans, greater than 100 µg/mL; in the assay with Microsporum canis it was greater than 100 µg/mL. Moreover, the Inhibition was 100 µg/mL with Trichophyton benhamiae; greater than 100 µg/mL with Saprolegnia; greater than 100 µg/mL in [2]; greater than 100 µg/mL with Trichophyton rubrum; greater than 100 µg/mL in the assay with Cryptococcus neoformans. In addition, the C/I ratio in assay [3] came to 0; in assay [4], 1.

As for `O=c1n(-c2ccc(N3CCN(c4ccc(OC[C@@H]5COC(Cn6cncn6)(c6ccc(Cl)cc6Cl)O5)cc4)CC3)cc2)cnn1C1CCCC1` (stereo partly specified), the Inhibition in the assay on Candida tropicalis, in the assay with Phialophora verrucosa, with Sporothrix schenckii, in the assay on Aspergillus fumigatus, with Candida albicans and with Microsporum canis was greater than 100 µg/mL in each case. Moreover, the Inhibition in the assay with Trichophyton benhamiae is 100 µg/mL; in the assay on Saprolegnia, greater than 100 µg/mL; in assay [2], greater than 100 µg/mL; in the assay with Trichophyton rubrum, greater than 100 µg/mL; in the assay on Cryptococcus neoformans, greater than 100 µg/mL. In addition, the values for the C/I ratio in [6], in assay [1] and in [4] were 2, 0 and 1, respectively.

Take `CCn1nc(C)n(-c2ccc(N3CCN(c4ccc(OC[C@@H]5COC(Cn6ccnc6)(c6ccc(Cl)cc6Cl)O5)cc4)CC3)cc2)c1=O` (stereo partly specified): the Inhibition in the assay with Candida tropicalis is 100 µg/mL; in the assay with Phialophora verrucosa, greater than 100 µg/mL; in the assay on Sporothrix schenckii, greater than 100 µg/mL; in the assay with Aspergillus fumigatus, greater than 100 µg/mL; in the assay on Candida albicans, greater than 100 µg/mL; in the assay on Microsporum canis, greater than 100 µg/mL. Besides, the Inhibition is 100 µg/mL with Trichophyton benhamiae; greater than 100 µg/mL with Saprolegnia; greater than 100 µg/mL in assay [2]; greater than 100 µg/mL in the assay on Trichophyton rubrum; greater than 100 µg/mL with Cryptococcus neoformans. For the same compound, the C/I ratio in assay [1] and in [5] was 0 throughout.

For the compound `Oc1nncn1-c1ccc(N2CCN(c3ccc(OC[C@@H]4COC(Cn5cncn5)(c5ccc(Cl)cc5Cl)O4)cc3)CC2)cc1` (stereo partly specified), the Inhibition with Candida tropicalis, in the assay on Phialophora verrucosa, in the assay with Sporothrix schenckii, in the assay on Aspergillus fumigatus, in the assay on Candida albicans and in the assay on Microsporum canis was greater than 100 µg/mL throughout. Besides, the Inhibition (in the assay with Trichophyton benhamiae; in the assay with Saprolegnia; in assay [2]; with Trichophyton rubrum; in the assay on Cryptococcus neoformans) was greater than 100 µg/mL in each case. Further, in assay [3], the C/I ratio is 0.

As for `Cc1nnc(O)n1-c1ccc(N2CCN(c3ccc(OC[C@@H]4COC(Cn5ccnc5)(c5ccc(Cl)cc5Cl)O4)cc3)CC2)cc1` (stereo partly specified), the Inhibition is 10 µg/mL in the assay with Candida tropicalis; greater than 100 µg/mL in the assay on Phialophora verrucosa; greater than 100 µg/mL in the assay on Sporothrix schenckii; greater than 100 µg/mL with Aspergillus fumigatus; 100 µg/mL in the assay on Candida albicans; greater than 100 µg/mL with Microsporum canis. Further, the Inhibition with Trichophyton benhamiae is 10 µg/mL; in the assay on Saprolegnia, greater than 100 µg/mL; in [2], greater than 100 µg/mL; in the assay on Trichophyton rubrum, 10 µg/mL; in the assay on Cryptococcus neoformans, 100 µg/mL. Further, the C/I ratio in assay [3] is reported as 0.

With `Oc1nncn1-c1ccc(N2CCN(c3ccc(OC[C@@H]4COC(Cn5ccnc5)(c5ccc(Cl)cc5Cl)O4)cc3)CC2)cc1` (stereo partly specified), the Inhibition in the assay with Candida tropicalis is 100 µg/mL; in the assay with Phialophora verrucosa, greater than 100 µg/mL; in the assay on Sporothrix schenckii, greater than 100 µg/mL; with Aspergillus fumigatus it was greater than 100 µg/mL; with Candida albicans it was greater than 100 µg/mL; in the assay with Microsporum canis it was greater than 100 µg/mL. The Inhibition was 100 µg/mL in the assay on Trichophyton benhamiae; greater than 100 µg/mL with Saprolegnia; greater than 100 µg/mL in [2]; greater than 100 µg/mL with Trichophyton rubrum; greater than 100 µg/mL with Cryptococcus neoformans. For the same compound, in assay [5], the C/I ratio is given as 0.

As to `CCn1ncn(-c2ccc(N3CCN(c4ccc(OC[C@@H]5COC(Cn6ccnc6)(c6ccc(Cl)cc6Cl)O5)cc4)CC3)cc2)c1=O` (stereo partly specified), the Inhibition in the assay with Candida tropicalis was 100 µg/mL; in the assay on Phialophora verrucosa, greater than 100 µg/mL; in the assay with Sporothrix schenckii it was greater than 100 µg/mL; in the assay on Aspergillus fumigatus, greater than 100 µg/mL; with Candida albicans it was 100 µg/mL; with Microsporum canis, greater than 100 µg/mL. For the same compound, the Inhibition is 100 µg/mL in the assay on Trichophyton benhamiae; greater than 100 µg/mL with Saprolegnia; greater than 100 µg/mL in [2]; 10 µg/mL in the assay on Trichophyton rubrum; greater than 100 µg/mL in the assay with Cryptococcus neoformans. For the same compound, in assay [5], the C/I ratio came out at 0.

As for `O=c1n(-c2ccc(N3CCN(c4ccc(OC[C@@H]5COC(Cn6cncn6)(c6ccc(Cl)cc6Cl)O5)cc4)CC3)cc2)cnn1CC1CC1` (stereo partly specified), the Inhibition was greater than 100 µg/mL in the assay with Candida tropicalis; 100 µg/mL in the assay with Phialophora verrucosa; greater than 100 µg/mL in the assay on Sporothrix schenckii; greater than 100 µg/mL with Aspergillus fumigatus; 100 µg/mL with Candida albicans; greater than 100 µg/mL with Microsporum canis. Further, the Inhibition in the assay on Trichophyton benhamiae was 10 µg/mL; with Saprolegnia it was greater than 100 µg/mL; in assay [2] it was greater than 100 µg/mL; in the assay on Trichophyton rubrum, 10 µg/mL; in the assay with Cryptococcus neoformans it was greater than 100 µg/mL. For the same compound, the C/I ratio was 1 in assay [6], 0 in assay [1] and 1 in [4].

These data come from ChEMBL document CHEMBL1122688, “Antimycotic azoles. 7. Synthesis and antifungal properties of a series of novel triazol-3-ones” (1984).
